The results in this text go back to ChEMBL document CHEMBL2034844, “Novel multi-functional nitrones for treatment of ischemic stroke” (2012).

The source made the active and inactive calls. The calls are words filed in the database; no cut-off is given here.

Experiment [1] concerns Neuron. Nature of the experiment: Neuroprotective activity against t-BHP-induced rat cerebellar granule neuronal damage at 1000 uM preincubated for 30 mins prior t-BHP challenge measured after 4 hrs by MTT assay (reference value: 49.4%). It is filed as functional. Background: Tetrazolium assays rely on reduction of a dye to a coloured formazan, in cell work by metabolically active cells.

In experiment [2] the test system is Neuron. Nature of the experiment: Neuroprotective activity against t-BHP-induced rat cerebellar granule neuronal damage at 100 uM preincubated for 30 mins prior t-BHP challenge measured after 4 hrs by MTT assay (reference value: 49.4%). It is filed as functional, cell-based.
The nature of experiment [3]: Antioxidant activity assessed as peroxynitrite radical-scavenging activity at 1 to 1000 uM by SIN-1 based chemiluminescence assay. It is filed as functional. The essentials: (§1)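 Peroxynitrite generated from SIN-1 dissolved in 0.1 M PBS. The mix held PBS, luminol, compound or PBS control, and SIN-1 added last to start the reaction; read-out was chemiluminescence.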
Experiment [4] deals with Radical scavenging activity. Nature of the experiment: Antioxidant activity assessed as DPPH radical-scavenging activity at 0.5 to 4 mM by spectrophotometry. It is filed as functional. The essentials: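 50 µL methanolic compound solution mixed with 150 µL methanolic DPPH; absorbance at 515 nm followed continuously until stable (50 min); clearance (%) calculated from the control absorbance and the reaction absorbance at 50 min.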
(DPPH is a stable violet radical that fades when it is reduced.)

Experiment [5] is described as follows: Antioxidant activity assessed as superoxide anion-scavenging activity at 125 to 1000 uM by spectrophotometry. It is filed as functional. The essentials:
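Glass-cuvette mix of Tris–HCl buffer (pH 8.2), pyrogallic acid solution (0.16 mmol/L) and test sample at final 125, 250, 500 and 1000 µM; pyrogallol-autoxidation superoxide assay.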

Experiment [6] deals with Platelet. Nature of the experiment: Inhibition of platelet aggregation in New Zealand rabbit platelet rich plasma assessed as maximum platelet aggregation at 2 mM after 8 mins by platelet aggregometry (reference value: 57.3 +/- 8.3%). It is filed as functional, Oryctolagus cuniculus. Also noted: scale not given: the % may be the effect or the level left.
For experiment [7], the system named is Rattus norvegicus. Nature of the experiment: Neuroprotective activity in Sprague-Dawley rat tMCAO model assessed as reduction in total brain infarct volume at 110 mg/kg, ip after 24 hrs by TTC staining relative to control. The settings on record: route intraperitoneal. Also noted: scale not given: the % may be the effect or the level left. It is filed as functional. The procedure, abridged:
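Adult male Sprague–Dawley rats (260–310 g), chloral hydrate anaesthesia; nylon suture occluding right MCA for 2 h, then reperfusion. Only rats with neurological score 2 or 3 used; body temperature held at 37 °C. Dosed ip 2 h after MCAO; saline vehicle controls. Killed after 22 h reperfusion; six 2-mm coronal slices stained with 0.5% TTC, 37 °C, 30 min; infarct volume by image analysis; n = 13/group.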

A short description of experiment [8]: Antioxidant activity assessed as peroxynitrite radical-scavenging activity at 1 uM by SIN-1 based chemiluminescence assay. It is filed as functional. The essentials:
as §1

A short description of experiment [9]: Antioxidant activity assessed as peroxynitrite radical-scavenging activity at 1000 uM by SIN-1 based chemiluminescence assay. It is filed as functional. The essentials: as §1
Experiment [10] can be described thus: Antioxidant activity assessed as hydroxyl radical-scavenging activity at 1000 uM by monitoring p-NDA bleaching using spectrophotometry. It is filed as functional. The procedure, abridged: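 Fenton-generated hydroxyl radical from FeSO4 (final 4.0 mM) and freshly prepared H2O2 (7.3 mM). p-NDA was prepared at 1.6 mM in 50 mM NaCl. Compounds were dissolved in double-distilled water at final 125–1000 µM. p-NDA bleaching was followed as absorbance loss at 440 nm over 100 s; clearance (%) was calculated from absorbance at 0 and 100 s.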

`CC(C)(C)/[N+]([O-])=C/c1cnc2ccccc2n1`: in experiment [1], the Activity came to 53.9%. Also, the outcome in experiment [2] and in experiment [3] was inactive. Besides, in experiment [4], the outcome was Active.

As to `CC(C)(C)/[N+]([O-])=C\c1ccccc1`, the result in [5] was inactive. Moreover, the result in [3] and in experiment [4] was Active.

As to `CCCc1nccnc1/C=[N+](\[O-])C(C)(C)C`, the outcome in [1], in experiment [2], in experiment [5], in [3] and in experiment [4] was Active. The Activity came out at 66% in experiment [1] (record 2) and 48% in experiment [6].

`Cc1nc(/C=[N+](\[O-])C(C)(C)C)c(C)nc1/C=[N+](\[O-])C(C)(C)C`: the Activity in [1] was 80.6%; in experiment [7] it was 65%; in experiment [6], 37.7%; in [8], 31.9%; in experiment [9] it was 99.4%. For the same compound, the outcome in [2], in experiment [5] and in [4] was Active.

On to `Cc1nc(C)c(CN(Cc2nc(C)c(C)nc2C)C(C)(C)C)nc1C`, for which the values for the Activity in experiment [1], in [6] and in experiment [10] were 75.5%, 44.3% and 100%, respectively. Also, the result in [2] and in experiment [4] was Active. Moreover, the result in experiment [5] and in experiment [3] was inactive.

Turning to `Cc1nc(C)c(C)nc1C` [LIGUSTRAZINE], the Activity in experiment [1] was 58.4%; in experiment [6], 42.9%. For the same compound, the outcome in [5] and in experiment [3] was inactive. Moreover, in experiment [4], the outcome was Active.

For `CCc1nccnc1/C=[N+](\[O-])C(C)(C)C`, the outcome in experiment [1], in [2], in experiment [5] and in experiment [3] was Active. Besides, the Activity in experiment [1] (record 2) stood at 64.6%; in experiment [6], 33.8%.

Compound `CC(C)(C)/[N+]([O-])=C/c1cccc2nccnc12` came in with an Activity in [1] of 54.8%. In addition, the outcome in experiment [2] and in experiment [3] was inactive. Moreover, the outcome in experiment [4] was Active.

Take `CC(=O)Oc1ccccc1C(=O)O` [ASPIRIN]: the Activity in [6] was 26.6%.
